# According to ChEMBL document CHEMBL4002574, “Structure-based exploration and exploitation of the S4 subsite of norovirus 3CL protease in the design of potent and permeable inhibitors” (Eur J Med Chem, 2017):
# Assays:
# [1] = Cytotoxicity against human HG23 cells measured after 72 hrs by […] CytoTox-96 non-radioactive assay; format: cell-based
# [2] = Inhibition of Norovirus 3CL protease preincubated for 30 mins followed by addition of Edans-DFHLQ/GP-Dabcyl as substrate measured after 1 hr by FRET assay
# Procedure, shortened: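 Protease preincubated 30 min at 37°C with serially diluted compound or DMSO in 20 mM HEPES pH 8, 200 mM NaCl, 0.4 mM EDTA, 60% glycerol, 6 mM DTT; Edans-DFHLQ/GP-Dabcyl substrate then added. Fluorescence (ex 360/em 460 nm) read 1 h later; background (substrate, no protease) subtracted; IC50 from variable-slope dose-response fit.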
# [3] = tested on: Norovirus; assay: Antiviral activity Norovirus infected in human HG23 cells assessed as decrease in viral RNA level measured after 48 hrs by qRT-PCR analysis; format: functional, cell-based; settings: HG23, 48 h
# Procedure, shortened: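 Norwalk virus replicon-bearing HG23 cells, confluent and semi-confluent, exposed 48 h to compound (up to 100 μM) or DMSO (<0.1%) in medium. Total RNA extracted, viral genome quantified by real-time qRT-PCR; EC50 derived from concentration-response data.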
SMILES,CC50 at 72 h [1] [nM],IC50 [2] [nM],EC50 [3] [nM]
O=C[C@H](C[C@@H]1CCNC1=O)NC(=O)[C@H](CC1CCCCC1)NS(=O)(=O)c1cccs1,> 100000,10400,8500
O=C1NCC[C@H]1C[C@H](NC(=O)[C@H](CC1CCCCC1)NS(=O)(=O)c1cccc(Cl)c1)C(O)S(=O)(=O)O (stereo partly specified),> 100000,5700,1900
O=C1NCC[C@H]1C[C@H](NC(=O)[C@H](CC1CCCCC1)NS(=O)(=O)c1ccc(-c2ccccc2)cc1)C(O)S(=O)(=O)O (stereo partly specified),> 100000,1100,1200
O=C[C@H](C[C@@H]1CCNC1=O)NC(=O)[C@H](CC1CCCCC1)NS(=O)(=O)CCN1C(=O)c2ccccc2C1=O,> 100000,2500,2300
O=C[C@H](C[C@@H]1CCNC1=O)NC(=O)[C@H](CC1CCCCC1)NS(=O)(=O)c1ccc(F)cc1,> 100000,4800,2000
O=C[C@H](C[C@@H]1CCNC1=O)NC(=O)[C@H](CC1CCCCC1)NS(=O)(=O)Cc1ccccc1,> 100000,4500,4100
COc1ccc(OCCCS(=O)(=O)N[C@@H](CC2CCCCC2)C(=O)N[C@@H](C[C@@H]2CCNC2=O)C(O)S(=O)(=O)O)cc1 (stereo partly specified),> 100000,1600,200
O=C[C@H](C[C@@H]1CCNC1=O)NC(=O)[C@H](CC1CCCCC1)NS(=O)(=O)c1ccc(-c2ccccc2)cc1,> 100000,1300,1300
O=C[C@H](C[C@@H]1CCNC1=O)NC(=O)[C@H](CC1CCCCC1)NS(=O)(=O)CCc1ccccc1,> 100000,1800,700
O=C1NCC[C@H]1C[C@H](NC(=O)[C@H](CC1CCCCC1)NS(=O)(=O)c1ccc(Cl)cc1)C(O)S(=O)(=O)O (stereo partly specified),> 100000,5100,7200
O=C1NCC[C@H]1C[C@H](NC(=O)[C@H](CC1CCCCC1)NS(=O)(=O)CCN1C(=O)c2ccccc2C1=O)C(O)S(=O)(=O)O (stereo partly specified),> 100000,2600,2100
CCCCCCCCCCOC(=O)N[C@@H](CC1CCCCC1)C(=O)N[C@H](C=O)C[C@@H]1CCNC1=O,32100,300,100
O=C(N[C@@H](CC1CCCCC1)C(=O)N[C@@H](C[C@@H]1CCNC1=O)C(O)S(=O)(=O)O)OCCc1cccc(Cl)c1 (stereo partly specified),46700,500,100
O=C[C@H](C[C@@H]1CCNC1=O)NC(=O)[C@H](CC1CCCCC1)NS(=O)(=O)c1cccc(Cl)c1,> 100000,5500,2300
O=C[C@H](C[C@@H]1CCNC1=O)NC(=O)[C@H](CC1CCCCC1)NS(=O)(=O)c1ccccc1,> 100000,8500,9500
O=C[C@H](C[C@@H]1CCNC1=O)NC(=O)[C@H](CC1CCCCC1)NS(=O)(=O)CCc1cccc(Cl)c1,> 100000,2300,1100

SMILES,CC50 at 72 h [1] [nM],IC50 [2] [nM],EC50 [3] [nM]
O=C1NCC[C@H]1C[C@H](NC(=O)[C@H](CC1CCCCC1)NS(=O)(=O)CCc1cccc(Cl)c1)C(O)S(=O)(=O)O (stereo partly specified),> 100000,1900,800
CCCCCCCCS(=O)(=O)N[C@@H](CC1CCCCC1)C(=O)N[C@@H](C[C@@H]1CCNC1=O)C(O)S(=O)(=O)O (stereo partly specified),35400,1100,200
O=C[C@H](C[C@@H]1CCNC1=O)NC(=O)[C@H](CC1CCCCC1)NS(=O)(=O)c1ccc(Cl)cc1,> 100000,5800,3500
O=C1NCC[C@H]1C[C@H](NC(=O)[C@H](CC1CCCCC1)NS(=O)(=O)c1ccccc1)C(O)S(=O)(=O)O (stereo partly specified),> 100000,13500,12300
O=C1NCC[C@H]1C[C@H](NC(=O)[C@H](CC1CCCCC1)NS(=O)(=O)c1cccs1)C(O)S(=O)(=O)O (stereo partly specified),> 100000,8500,8100
O=C1NCC[C@H]1C[C@H](NC(=O)[C@H](CC1CCCCC1)NS(=O)(=O)Cc1ccccc1)C(O)S(=O)(=O)O (stereo partly specified),> 100000,4300,4300
CCCCCCCCCCOC(=O)N[C@@H](CC1CCCCC1)C(=O)N[C@@H](C[C@@H]1CCNC1=O)C(O)S(=O)(=O)O (stereo partly specified),34500,400,200
O=C[C@H](C[C@@H]1CCNC1=O)NC(=O)[C@H](CC1CCCCC1)NS(=O)(=O)Cc1ccc(Cl)cc1,> 100000,1800,2400
O=C1NCC[C@H]1C[C@H](NC(=O)[C@H](CC1CCCCC1)NS(=O)(=O)CCc1ccccc1)C(O)S(=O)(=O)O (stereo partly specified),> 100000,2100,800
O=C[C@H](C[C@@H]1CCNC1=O)NC(=O)[C@H](CC1CCCCC1)NC(=O)OCCOCc1ccccc1,> 100000,2100,200
CCCCCCCCS(=O)(=O)N[C@@H](CC1CCCCC1)C(=O)N[C@H](C=O)C[C@@H]1CCNC1=O,33800,1200,300
COc1ccc(OCCCS(=O)(=O)N[C@@H](CC2CCCCC2)C(=O)N[C@H](C=O)C[C@@H]2CCNC2=O)cc1,> 100000,1800,200
O=C(N[C@@H](CC1CCCCC1)C(=O)N[C@@H](C[C@@H]1CCNC1=O)C(O)S(=O)(=O)O)OCCOCc1ccccc1 (stereo partly specified),> 100000,1600,300
O=C1NCC[C@H]1C[C@H](NC(=O)[C@H](CC1CCCCC1)NS(=O)(=O)c1ccc(F)cc1)C(O)S(=O)(=O)O (stereo partly specified),> 100000,6200,2100
O=C[C@H](C[C@@H]1CCNC1=O)NC(=O)[C@H](CC1CCCCC1)NC(=O)OCCc1cccc(Cl)c1,43200,600,100
O=C1NCC[C@H]1C[C@H](NC(=O)[C@H](CC1CCCCC1)NS(=O)(=O)Cc1ccc(Cl)cc1)C(O)S(=O)(=O)O (stereo partly specified),> 100000,1200,2200
